Data reported in ChEMBL document CHEMBL4680373, “Evaluation of 5-(Trifluoromethyl)-1,2,4-oxadiazole-Based Class IIa HDAC Inhibitors for Huntington's Disease” (ACS Med Chem Lett, 2021).

Legend:
Histone deacetylase 4 = Histone deacetylase 4 (Homo sapiens, UniProt P56524); assay: Inhibition of HDAC4 (unknown origin) using Boc Lys(TFA) as substrate by fluorogenic assay
Procedure, shortened: (§1)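 Biochemical HDAC isoform assay with the artificial fluorogenic substrate Boc-Lys-(TFA)-AMC, which is specific to class IIa enzymes and HDAC8. IC50 taken as the geometric mean of three experiments.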

Histone deacetylase 8 = molecular target: T1, Histone deacetylase 8 (Homo sapiens, UniProt Q9BY41); assay: Inhibition of HDAC8 (unknown origin) using Boc-Lys(TFA) as substrate by fluorogenic assay; procedure, shortened: as §1
T1 sequence (Q9BY41 whole entry): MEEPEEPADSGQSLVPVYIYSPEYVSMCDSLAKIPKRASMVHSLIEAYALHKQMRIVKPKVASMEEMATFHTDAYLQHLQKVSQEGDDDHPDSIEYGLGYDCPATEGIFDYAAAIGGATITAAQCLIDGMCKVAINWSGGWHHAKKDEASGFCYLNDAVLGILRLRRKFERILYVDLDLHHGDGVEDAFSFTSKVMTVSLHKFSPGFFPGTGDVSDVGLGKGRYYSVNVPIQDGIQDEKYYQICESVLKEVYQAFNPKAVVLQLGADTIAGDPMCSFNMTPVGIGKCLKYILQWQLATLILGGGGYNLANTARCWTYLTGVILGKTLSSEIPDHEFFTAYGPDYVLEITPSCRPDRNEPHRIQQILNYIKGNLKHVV

[1] = molecular target: T2, Protein deacetylase HDAC6 (Homo sapiens, UniProt Q9UBN7); assay: Inhibition of HDAC6 (unknown origin) expressed in human HEK-Freestyle cells using Boc-Lys(Ac) as substrate by fluorogenic assay; type: cell-based
T2 sequence (Q9UBN7 whole entry): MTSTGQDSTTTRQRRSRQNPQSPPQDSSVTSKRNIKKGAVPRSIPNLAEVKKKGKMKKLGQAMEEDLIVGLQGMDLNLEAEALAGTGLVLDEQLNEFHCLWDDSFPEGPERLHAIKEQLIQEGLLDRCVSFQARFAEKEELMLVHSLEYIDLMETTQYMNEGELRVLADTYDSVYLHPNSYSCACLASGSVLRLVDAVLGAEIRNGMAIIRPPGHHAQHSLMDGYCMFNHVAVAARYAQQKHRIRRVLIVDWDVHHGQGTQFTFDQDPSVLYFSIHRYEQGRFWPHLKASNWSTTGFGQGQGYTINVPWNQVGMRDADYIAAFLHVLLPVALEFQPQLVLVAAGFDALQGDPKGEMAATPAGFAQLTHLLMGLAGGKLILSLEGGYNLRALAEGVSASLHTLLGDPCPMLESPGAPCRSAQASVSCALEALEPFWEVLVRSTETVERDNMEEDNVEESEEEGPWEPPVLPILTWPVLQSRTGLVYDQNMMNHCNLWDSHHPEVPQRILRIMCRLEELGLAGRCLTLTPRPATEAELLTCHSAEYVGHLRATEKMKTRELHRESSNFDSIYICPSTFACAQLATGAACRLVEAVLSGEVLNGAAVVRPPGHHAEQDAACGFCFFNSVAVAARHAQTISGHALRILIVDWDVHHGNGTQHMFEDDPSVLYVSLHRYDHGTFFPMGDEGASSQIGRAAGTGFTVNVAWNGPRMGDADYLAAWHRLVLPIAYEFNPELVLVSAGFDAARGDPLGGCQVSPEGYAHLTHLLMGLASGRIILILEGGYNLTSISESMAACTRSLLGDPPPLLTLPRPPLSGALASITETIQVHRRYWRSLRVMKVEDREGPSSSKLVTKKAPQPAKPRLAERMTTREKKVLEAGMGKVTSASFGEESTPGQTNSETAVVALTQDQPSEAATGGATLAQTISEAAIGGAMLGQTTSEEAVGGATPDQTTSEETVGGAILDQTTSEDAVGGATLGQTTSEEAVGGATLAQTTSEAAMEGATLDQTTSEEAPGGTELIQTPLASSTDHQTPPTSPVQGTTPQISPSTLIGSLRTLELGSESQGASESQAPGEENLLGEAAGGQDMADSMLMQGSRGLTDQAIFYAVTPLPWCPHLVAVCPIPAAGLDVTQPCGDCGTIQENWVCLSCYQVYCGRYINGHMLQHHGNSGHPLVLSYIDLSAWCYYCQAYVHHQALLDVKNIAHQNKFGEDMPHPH
Procedure, shortened: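 HDAC6 was supplied as lysate of HEK cells overexpressing the enzyme. Activity was read with the class I/IIb-specific fluorogenic substrate Boc-Lys-(Ac)-AMC. IC50 is the geometric mean of three experiments.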

[2] = Inhibition of Class 1/2b HDAC in human Jurkat E6.1 cells using Boc-Lys-(Ac)-AMC as substrate by fluorogenic assay; type: cell-based
Procedure, shortened: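 Whole-cell assay in Jurkat E6.1 cells with artificial fluorogenic substrates: Boc-Lys-(TFA)-AMC for class IIa/HDAC8 activity, which in this line is mostly HDAC4, and Boc-Lys-(Ac)-AMC for class I/IIb activity. IC50 given as the geometric mean of three experiments.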

[3] = molecular target: Voltage-gated inwardly rectifying potassium channel KCNH2 (Homo sapiens, UniProt Q12809); assay: Inhibition of human ERG
Voltage-gated inwardly rectifying potassium channel KCNH2, sequence (Q12809 whole entry): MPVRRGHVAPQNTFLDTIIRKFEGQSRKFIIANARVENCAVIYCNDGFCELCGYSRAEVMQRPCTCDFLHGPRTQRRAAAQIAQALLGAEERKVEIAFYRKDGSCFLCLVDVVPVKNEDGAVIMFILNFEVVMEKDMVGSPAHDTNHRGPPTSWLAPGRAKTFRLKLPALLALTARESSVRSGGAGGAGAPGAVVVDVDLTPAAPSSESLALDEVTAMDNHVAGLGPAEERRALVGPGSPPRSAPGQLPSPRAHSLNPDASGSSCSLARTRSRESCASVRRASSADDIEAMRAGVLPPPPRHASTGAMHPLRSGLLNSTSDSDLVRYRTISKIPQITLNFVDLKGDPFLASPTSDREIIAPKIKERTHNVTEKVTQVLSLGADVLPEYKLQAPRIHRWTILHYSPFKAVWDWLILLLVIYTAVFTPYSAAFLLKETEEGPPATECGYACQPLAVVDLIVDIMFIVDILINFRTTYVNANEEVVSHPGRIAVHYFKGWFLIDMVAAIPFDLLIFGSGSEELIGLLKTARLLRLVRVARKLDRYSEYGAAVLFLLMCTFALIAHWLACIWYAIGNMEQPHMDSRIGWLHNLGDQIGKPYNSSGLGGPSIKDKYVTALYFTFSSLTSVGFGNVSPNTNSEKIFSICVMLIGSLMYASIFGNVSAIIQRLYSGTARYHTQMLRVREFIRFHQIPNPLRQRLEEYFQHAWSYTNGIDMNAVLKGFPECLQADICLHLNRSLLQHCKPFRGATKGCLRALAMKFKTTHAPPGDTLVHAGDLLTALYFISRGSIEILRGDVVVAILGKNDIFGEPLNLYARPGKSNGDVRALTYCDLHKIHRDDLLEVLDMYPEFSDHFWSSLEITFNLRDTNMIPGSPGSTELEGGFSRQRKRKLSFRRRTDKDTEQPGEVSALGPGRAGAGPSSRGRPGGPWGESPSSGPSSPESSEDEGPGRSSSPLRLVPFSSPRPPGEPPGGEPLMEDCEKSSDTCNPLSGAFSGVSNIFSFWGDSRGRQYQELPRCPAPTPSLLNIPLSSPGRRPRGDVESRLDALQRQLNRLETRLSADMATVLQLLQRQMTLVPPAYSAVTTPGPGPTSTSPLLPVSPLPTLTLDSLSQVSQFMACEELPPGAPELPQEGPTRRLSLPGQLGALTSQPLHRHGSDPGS
Procedure, shortened: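 hERG affinity was measured on the IonWorks automated electrophysiology platform and reported as Kd.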

[4] = molecular target: Muscarinic acetylcholine receptor M4 (Homo sapiens, UniProt P08173); assay: Displacement of [3H]4-DAMP from human recombinant M4 receptor incubated for 1 hr by radiometric scintillation counting analysis
Muscarinic acetylcholine receptor M4, sequence (P08173 whole entry): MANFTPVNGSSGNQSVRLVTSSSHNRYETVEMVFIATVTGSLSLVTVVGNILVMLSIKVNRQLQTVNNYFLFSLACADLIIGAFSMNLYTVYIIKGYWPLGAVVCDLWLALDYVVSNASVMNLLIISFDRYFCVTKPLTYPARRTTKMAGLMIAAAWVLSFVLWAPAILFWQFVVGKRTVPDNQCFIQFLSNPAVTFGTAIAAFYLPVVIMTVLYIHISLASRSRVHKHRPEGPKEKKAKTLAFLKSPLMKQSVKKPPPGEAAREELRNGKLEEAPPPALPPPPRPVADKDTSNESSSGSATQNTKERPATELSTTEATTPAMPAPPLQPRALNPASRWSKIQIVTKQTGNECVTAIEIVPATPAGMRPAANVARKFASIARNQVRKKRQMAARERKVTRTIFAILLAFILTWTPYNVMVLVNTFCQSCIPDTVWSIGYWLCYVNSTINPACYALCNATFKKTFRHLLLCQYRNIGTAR

Cytochrome P450 2C9 = Cytochrome P450 2C9 (Homo sapiens, UniProt P11712); assay: Inhibition of CYP2C9 in human liver microsomes using diclofenac as substrate incubated for 15 mins by LC-MS/MS analysis; type: ADME
Cytochrome P450 2C9, sequence (P11712 whole entry): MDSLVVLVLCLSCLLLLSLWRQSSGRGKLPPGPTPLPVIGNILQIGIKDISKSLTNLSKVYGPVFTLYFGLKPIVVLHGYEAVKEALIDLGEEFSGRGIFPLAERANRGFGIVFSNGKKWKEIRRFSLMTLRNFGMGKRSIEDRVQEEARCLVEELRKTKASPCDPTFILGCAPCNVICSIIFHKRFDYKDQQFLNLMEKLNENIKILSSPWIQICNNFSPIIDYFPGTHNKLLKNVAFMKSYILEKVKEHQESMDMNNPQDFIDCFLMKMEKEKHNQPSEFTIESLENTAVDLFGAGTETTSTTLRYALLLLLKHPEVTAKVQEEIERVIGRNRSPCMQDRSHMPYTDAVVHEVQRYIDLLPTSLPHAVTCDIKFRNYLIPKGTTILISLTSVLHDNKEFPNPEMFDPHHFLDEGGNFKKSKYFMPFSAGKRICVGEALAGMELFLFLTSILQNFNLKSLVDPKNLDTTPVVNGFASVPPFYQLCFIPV

Cytochrome P450 2C19 = Cytochrome P450 2C19 (Homo sapiens, UniProt P33261); assay: Inhibition of CYP2C19 in human liver microsomes using (S)-(+)-mephenytoin as substrate incubated for 30 mins by LC-MS/MS analysis; type: ADME
Cytochrome P450 2C19, sequence (P33261 whole entry): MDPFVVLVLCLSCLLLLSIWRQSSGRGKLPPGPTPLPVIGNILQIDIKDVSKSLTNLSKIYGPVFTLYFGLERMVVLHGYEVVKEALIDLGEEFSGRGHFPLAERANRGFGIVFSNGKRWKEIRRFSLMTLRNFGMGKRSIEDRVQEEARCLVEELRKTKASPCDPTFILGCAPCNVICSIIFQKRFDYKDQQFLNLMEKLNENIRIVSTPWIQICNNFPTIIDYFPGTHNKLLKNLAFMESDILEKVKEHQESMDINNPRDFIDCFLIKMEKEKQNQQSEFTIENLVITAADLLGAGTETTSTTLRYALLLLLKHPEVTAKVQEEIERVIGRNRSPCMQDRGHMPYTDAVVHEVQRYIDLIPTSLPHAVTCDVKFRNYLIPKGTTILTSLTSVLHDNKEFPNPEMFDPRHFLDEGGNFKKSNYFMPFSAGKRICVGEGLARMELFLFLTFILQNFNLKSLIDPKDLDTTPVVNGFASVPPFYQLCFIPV

Cytochrome P450 3A4 = Cytochrome P450 3A4 (Homo sapiens, UniProt P08684); assay: Inhibition of CYP3A4 in human liver microsomes using midazolam as substrate incubated for 15 mins by LC-MS/MS analysis; type: ADME
Cytochrome P450 3A4, sequence (P08684 whole entry): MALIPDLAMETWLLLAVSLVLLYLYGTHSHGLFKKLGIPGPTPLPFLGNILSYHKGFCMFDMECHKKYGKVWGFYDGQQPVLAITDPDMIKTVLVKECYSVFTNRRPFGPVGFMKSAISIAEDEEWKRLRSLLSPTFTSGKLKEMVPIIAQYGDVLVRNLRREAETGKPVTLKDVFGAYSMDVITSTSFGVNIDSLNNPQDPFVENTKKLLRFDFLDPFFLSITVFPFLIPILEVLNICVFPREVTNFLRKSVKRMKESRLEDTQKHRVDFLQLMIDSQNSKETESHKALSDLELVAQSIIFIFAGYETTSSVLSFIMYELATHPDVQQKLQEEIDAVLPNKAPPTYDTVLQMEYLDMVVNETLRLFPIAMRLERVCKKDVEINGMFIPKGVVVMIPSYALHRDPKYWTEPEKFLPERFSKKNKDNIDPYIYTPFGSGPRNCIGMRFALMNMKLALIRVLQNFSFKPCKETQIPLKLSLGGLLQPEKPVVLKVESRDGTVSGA

[5] = Metabolic stability of the compound in human plasma; type: ADME, cell-free
[6] = Tmax in C57BL/6J mouse brain at 11.5 mg/kg, po administered via gavage by LC-MS/MS analysis; type: ADME, organism-based
[7] = Toxicity in CBAxC57BL/6J mouse assessed as effect on body temperature at 10 to 100 mg/kg, po bid for 14.5 days; type: organism-based; details: in vivo, 348 h, dose 10-100 mg/kg, time 14.5 day
Procedure, shortened: (§2)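 R6/2 HD mice and wild-type littermates, male and female, were dosed orally b.i.d. at 10, 30 or 100 mg/kg or with vehicle for 14.5 days. Vehicle was 10% (w/v) hydroxypropyl-β-cyclodextrin in 50 mM citrate buffer. Body weight, body temperature, passive observations and active manipulation scores were recorded. Blood and brain were collected 2 h after the final dose.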

[8] = Toxicity in CBAxC57BL/6J mouse assessed as effect on flaccidity at 10 to 100 mg/kg, po bid for 14.5 days; type: organism-based; details: in vivo, 348 h, dose 10-100 mg/kg, time 14.5 day; procedure, shortened: as §2

Histone deacetylase 4, sequence (P56524 whole entry, canonical isoform): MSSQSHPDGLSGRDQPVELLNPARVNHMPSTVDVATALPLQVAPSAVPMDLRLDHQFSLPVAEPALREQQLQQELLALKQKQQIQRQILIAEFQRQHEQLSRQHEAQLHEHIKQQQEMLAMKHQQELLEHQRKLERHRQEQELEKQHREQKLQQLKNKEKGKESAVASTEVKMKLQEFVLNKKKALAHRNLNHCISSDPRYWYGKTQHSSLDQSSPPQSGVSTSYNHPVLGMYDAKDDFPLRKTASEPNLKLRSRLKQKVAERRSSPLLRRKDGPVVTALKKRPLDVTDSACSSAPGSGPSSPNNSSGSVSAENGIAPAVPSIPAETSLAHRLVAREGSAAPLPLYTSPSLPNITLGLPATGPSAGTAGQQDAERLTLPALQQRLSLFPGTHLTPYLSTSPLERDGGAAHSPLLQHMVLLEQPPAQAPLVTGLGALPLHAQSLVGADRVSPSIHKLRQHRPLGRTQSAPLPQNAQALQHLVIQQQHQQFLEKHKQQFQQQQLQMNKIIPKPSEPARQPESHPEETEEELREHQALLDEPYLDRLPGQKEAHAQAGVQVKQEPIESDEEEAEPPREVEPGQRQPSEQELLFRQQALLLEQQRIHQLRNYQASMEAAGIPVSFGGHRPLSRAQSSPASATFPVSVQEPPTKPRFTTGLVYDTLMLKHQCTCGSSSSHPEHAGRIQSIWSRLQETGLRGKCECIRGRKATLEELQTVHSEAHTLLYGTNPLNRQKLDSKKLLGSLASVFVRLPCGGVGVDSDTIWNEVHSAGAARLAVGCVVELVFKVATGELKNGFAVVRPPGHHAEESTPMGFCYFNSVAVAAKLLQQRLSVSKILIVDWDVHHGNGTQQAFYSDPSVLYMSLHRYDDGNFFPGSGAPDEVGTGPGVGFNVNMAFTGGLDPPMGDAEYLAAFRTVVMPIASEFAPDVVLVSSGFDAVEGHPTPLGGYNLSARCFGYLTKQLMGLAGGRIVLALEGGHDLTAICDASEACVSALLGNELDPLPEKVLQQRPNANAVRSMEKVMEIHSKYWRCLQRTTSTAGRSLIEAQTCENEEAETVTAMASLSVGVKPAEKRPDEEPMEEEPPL

- IC50 (Histone deacetylase 4): 10 nM
- IC50 (Histone deacetylase 8): 2000 nM
- IC50 [1]: 22 µM
- IC50 [2]: 5 µM
- Kd [4]: > 5 µM
- IC50 (Cytochrome P450 2C9): > 50 µM
- IC50 (Cytochrome P450 2C19): > 50 µM
- IC50 (Cytochrome P450 3A4): > 50 µM
- Stabilty [5]: Stable
- Tmax [6]: 30 min
SMILES: C[C@H](CN1CCC[C@@H]1C)NC(=O)c1ccc(-c2noc(C(F)(F)F)n2)cc1
- Kd [3]: 3.9 µM
- Activity [7]: Non-Toxic
- Activity [8]: Non-Toxic
